# Source: ChEMBL document CHEMBL1649306, “Arylimidamide DB766, a potential chemotherapeutic candidate for Chagas' disease treatment” (Antimicrob Agents Chemother, 2010)
# Where “and” joins values, the source holds several entries; their conditions need not be identical. Equal values may be shown once. Calls of active or inactive are those of the source. No cut-off for these calls is given here.
# Key:
# [1] = test system: Trypanosoma cruzi; experiment: Antitrypanosomal activity against Trypanosoma cruzi Y bloodstream forms infected in Swiss-Webster mouse assessed as decrease in parasite-induced cardiac inflammation in mouse at 100 mg/kg/day, ip administered 5 days postinfection for 10 alternate days measured after 14 days postinfection; format: functional, Heart; design: scale not given: the % may be the effect or the level left; conditions: route intraperitoneal
# [2] = test system: Trypanosoma cruzi; experiment: Antitrypanosomal activity against Trypanosoma cruzi Y epimastigotes after 24 hrs by light microscopy; format: functional, organism-based
# Outline: (§1)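 Epimastigotes from 5-day exponential cultures, 5 × 10^6 parasites/ml in LIT medium, incubated at 28°C up to 96 h with DB766 0 to 32 μM or Bz 0 to 250 μM. Counted daily in a Neubauer chamber. IC50 averaged from at least three determinations in duplicate.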
# [3] = test system: Trypanosoma cruzi; experiment: Antitrypanosomal activity against Trypanosoma cruzi Y bloodstream forms infected in Swiss-Webster mouse assessed as survival rate of mouse at 100 mg/kg/day, ip administered 8 days postinfection measured on day 120; format: functional; conditions: route intraperitoneal
# Outline: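 Every-other-day i.p. dosing (5 doses, each 48 h apart) of 100 mg/kg/day in male Swiss mice inoculated with 10^4 Y-strain bloodstream trypomastigotes, n ≥ 6 parasitemia-positive animals. Mortality recorded daily up to 120 dpi as cumulative percentage.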
# [4] = test system: Mus musculus; experiment: Toxicity in […](H-2k) mouse assessed as effect on creatine kinase level at 100 mg/kg/day, ip; format: organism-based; design: route intraperitoneal; conditions: in vivo
# [5] = test system: Trypanosoma cruzi; experiment: Antitrypanosomal activity against Trypanosoma cruzi Columbian bloodstream forms infected in C3H mouse assessed as decrease in parasite load at 25 mg/kg/day, ip administered 5 days postinfection for 10 consecutive days measured after 120 days; format: functional, organism-based
# [6] = test system: Trypanosoma cruzi; experiment: Selectivity ratio of IC50 for Trypanosoma cruzi Y bloodstream forms to IC50 for Trypanosoma cruzi Y amastigotes; format: functional
# [7] = test system: Trypanosoma cruzi; experiment: Antitrypanosomal activity against Trypanosoma cruzi Y bloodstream forms infected in Swiss-Webster mouse assessed as reduction in parasite-induced weight loss at 100 mg/kg/day, ip administered 5 days postinfection for 10 consecutive days measured after 120 days; format: functional, organism-based
# Outline: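 Body weight of infected, treated mice followed from 0 to 120 dpi.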
# [8] = test system: Trypanosoma cruzi; experiment: Antitrypanosomal activity against bloodstream forms of Trypanosoma cruzi Y infected in Swiss mouse cardiomyocytes assessed as intracellular parasitemia at 10.6 uM after 72 hrs by Pizzi-Brener method; format: functional, organism-based
# [9] = test system: Trypanosoma cruzi; experiment: Antitrypanosomal activity against Trypanosoma cruzi Y bloodstream forms after 2 hrs by light microscopy; format: functional, organism-based
# Outline: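 Bloodstream trypomastigotes from infected Swiss mice at peak parasitemia, 5.0 × 10^6 cells/ml in RPMI 1640 with 5% FBS. Exposed at 37°C to serial dilutions from 0 to 32 μM. Motile live parasites counted by light microscopy in a Neubauer chamber, then IC50 calculated.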
# [10] = Cytotoxicity against Swiss-Webster mouse cardiomyocytes after 72 hrs by MTT assay; format: cell-based, Cardiomyocyte; conditions: read-out: LC50
# Outline: (§2)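 Primary embryonic cardiomyocytes from Swiss mice, uninfected, incubated 24 h or 72 h at 37°C, 5% CO2, with 0 to 96 μM in DMEM. MTT read at 490 nm; LC50 taken as concentration reducing viability by 50%; at least three experiments in duplicate.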
# [11] = test system: Trypanosoma cruzi; experiment: Antitrypanosomal activity against Trypanosoma cruzi 960 epimastigotes after 24 hrs by light microscopy; format: functional, organism-based; conditions: Trypanosoma cruzi, 960, 24 h; outline: as §1
# [12] = test system: Trypanosoma cruzi; experiment: Antitrypanosomal activity against Trypanosoma cruzi Columbian bloodstream forms infected in C3H mouse assessed as survival of mouse at 100 mg/kg/day, po administered 5 days postinfection for 10 consecutive days measured after 31 days; format: functional
# Outline: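 Male C3H/He (H-2k) mice infected i.p. with 5 × 10^3 Colombian-strain bloodstream trypomastigotes; only parasitemia-positive mice grouped (n ≥ 6). DB766 100 mg/kg/day given i.p. (0.1 ml) or by gavage (0.1 ml), daily for 10 treatments. Parasitemia by Pizzi-Brener method; mortality checked daily, expressed as cumulative percentage.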
# [13] = test system: Trypanosoma cruzi; experiment: Antitrypanosomal activity against Trypanosoma cruzi Y bloodstream forms infected in Swiss-Webster mouse assessed as decrease in cardiac parasite load at 100 mg/kg/day, ip administered 5 days postinfection for 10 alternate days measured after 14 days postinfection; format: functional, Heart; design: scale not given: the % may be the effect or the level left; conditions: route intraperitoneal
# [14] = test system: Mus musculus; experiment: Toxicity in […](H-2k) mouse assessed as mortality at cumulative dose of 200 mg/kg, ip measured after 48 hrs; format: organism-based; design: dose 200 mg/kg, route intraperitoneal; conditions: in vivo
# Outline: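 Uninfected 8–10-week-old female and male Swiss Webster and C3H/He (H-2k) mice injected i.p. on day 1 every 2 h with escalating doses: 5, 15, 30, 50 and 100 mg/kg (cumulative 20, 50, 100, 200 mg/kg). Toxic and subtoxic signs inspected on days 2–3 per OECD guidelines; tolerated dose set at 48 h.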
# [15] = test system: Trypanosoma cruzi; experiment: Antitrypanosomal activity against Trypanosoma cruzi 855 epimastigotes after 24 hrs by light microscopy; format: functional, organism-based; conditions: Trypanosoma cruzi, 855, 24 h; outline: as §1
# [16] = test system: Trypanosoma cruzi; experiment: Antitrypanosomal activity against Trypanosoma cruzi RBVIII epimastigotes after 24 hrs by light microscopy; format: functional, organism-based; outline: as §1
# [17] = test system: Mus musculus; experiment: Cytotoxicity against Swiss-Webster mouse assessed as effect on creatine kinase at 100 mg/kg/day measured after 14 days postinfection; format: organism-based; conditions: in vivo, 336 h
# [18] = test system: Trypanosoma cruzi; experiment: Antitrypanosomal activity against Trypanosoma cruzi Y bloodstream forms infected in Swiss-Webster mouse assessed as survival of mouse at 50 mg/kg/day, ip administered 8 days postinfection measured on day 120; format: functional, organism-based
# Outline: (§3)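 Male Swiss mice infected i.p. with 10^4 Y strain bloodstream forms. Given 0.2 ml i.p. at 5 and 8 dpi, or daily for 10 days from 5 dpi; reference drug given by gavage. Parasitemia measured by the Pizzi-Brener method, cumulative mortality checked daily to 120 dpi, n ≥ 6 per group.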
# [19] = test system: Trypanosoma cruzi; experiment: Antitrypanosomal activity against Trypanosoma cruzi Y bloodstream forms infected in Swiss-Webster mouse assessed as survival of mouse at 25 mg/kg/day, ip administered 5 days postinfection for 10 consecutive days measured on day 120; format: functional, organism-based; outline: as §3
# [20] = test system: Trypanosoma cruzi; experiment: Antitrypanosomal activity against bloodstream forms of Trypanosoma cruzi Y infected in Swiss mouse cardiomyocytes assessed as parasite mitochondrial swelling at 10 ug/ml after 2 hrs by transmission electron microscopy; format: functional, organism-based
# Outline: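 Y-strain bloodstream trypomastigotes treated 2 to 24 h at 37°C. Fixed 60 min at 4°C in 2.5% glutaraldehyde in 0.1 M cacodylate, pH 7.2. Postfixed 1 h at 4°C in 1% OsO4 with 0.8% potassium ferricyanide. Acetone-dehydrated, Epon-embedded, sections stained with uranyl acetate and lead citrate, ultrastructure examined by TEM.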
# [21] = test system: Trypanosoma cruzi; experiment: Antitrypanosomal activity against Trypanosoma cruzi MS1523 epimastigotes after 24 hrs by light microscopy; format: functional, organism-based; conditions: MS1523, 24 h; outline: as §1
# [22] = test system: Trypanosoma cruzi; experiment: Antitrypanosomal activity against Trypanosoma cruzi Columbian bloodstream forms infected in C3H mouse assessed as decrease in parasite load at 50 mg/kg/day, po administered 5 days postinfection for 10 consecutive days measured after 41 days; format: functional, organism-based
# Outline: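 C3H/He mice infected i.p. with 10^3 or 5 × 10^3 Colombian strain bloodstream forms. Treated daily for 10 days with 0.1 ml i.p. or by gavage, reference drug given by gavage. Parasitemia measured by the Pizzi-Brener method; n ≥ 6 parasitemic mice per group.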
# [23] = Cytotoxicity against Swiss-Webster mouse cardiomyocytes after 24 hrs by MTT assay; format: cell-based, Cardiomyocyte; conditions: read-out: LC50; outline: as §2
smiles,measurement,setting,value
CC(C)Oc1cc(NC(=N)c2ccccn2)ccc1-c1ccc(-c2ccc(NC(=N)c3ccccn3)cc2OC(C)C)o1,Activity,[1],78%
same,IC50,[2],70 nM
same,IC90,[2],220 nM
same,Activity,[3],60%
same,Activity,[4],Non-toxic
same,Activity,[5],Active
same,Selectivity ratio,[6],>533 and 714
same,Activity,[7],Active
same,IC50,[8],25 nM
same,IC50,[9],1140 nM
same,CC50 at 72 h,[10],16400 nM
same,IC50,[11],90 nM
same,IC90,[11],280 nM
same,Activity,[12],100%
same,Activity,[13],94%
same,Activity,[14],Non-toxic
same,IC50,[15],90 nM
same,IC90,[15],330 nM
same,IC50,[16],180 nM
same,IC90,[16],440 nM
same,Activity,[17],Non-toxic
same,Activity,[18],Active
same,Activity,[19],Active
same,Activity,[20],Active
same,IC50,[21],170 nM
same,IC90,[21],410 nM
same,Activity,[22],Active
same,CC50 at 24 h,[23],> 32000 nM
